# Data published in ChEMBL document CHEMBL2086372 (ACS Med Chem Lett, 2012).
# Activity calls are given as the source filed them. The rule behind the calls is not given here.
# Legend:
# [1] = tested on: Mus musculus; test: Antidepressant activity in CD1 mouse assessed as decrease in immobility time at 20 mg/kg, ip after 15 mins by forced swim test relative to vehicle-treated control; assay type: functional, organism-based; set-up: dose 20 mg/kg
# In short: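 Mouse forced swimming test with immobility time as the read-out. Single ip doses were 0.012, 0.025, 0.05, 0.2 or 0.5 mg/kg, with fluoxetine 20 mg/kg ip as reference. Results are compared against vehicle-treated mice and given as means ± SEMs of 8–9 animals.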
# [2] = target: T1, 5-hydroxytryptamine receptor 1A (Homo sapiens, UniProt P08908); test: Displacement of [3H]8-OH-DPAT from human 5HT1A receptor expressed in HeLa cells after 30 mins; assay type: cell-based
# T1 sequence (P08908 whole entry): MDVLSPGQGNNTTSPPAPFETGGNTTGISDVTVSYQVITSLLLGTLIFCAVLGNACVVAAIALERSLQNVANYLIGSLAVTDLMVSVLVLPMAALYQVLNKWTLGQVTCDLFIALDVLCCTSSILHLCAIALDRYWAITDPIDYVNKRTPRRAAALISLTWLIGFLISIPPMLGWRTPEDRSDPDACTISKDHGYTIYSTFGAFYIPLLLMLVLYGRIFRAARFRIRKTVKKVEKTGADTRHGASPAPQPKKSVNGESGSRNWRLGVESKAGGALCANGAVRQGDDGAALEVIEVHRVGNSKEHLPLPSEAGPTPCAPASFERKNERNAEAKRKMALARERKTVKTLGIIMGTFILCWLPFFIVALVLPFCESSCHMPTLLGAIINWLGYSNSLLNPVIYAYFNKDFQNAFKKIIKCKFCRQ
# In short: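 pKi is derived from displacement of [3H]-8-OH-DPAT binding at human cloned 5-HT1A receptor. Values are means ± SEMs of 3–6 separate experiments.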
# [3] = tested on: Mus musculus; test: Antidepressant activity in CD1 mouse assessed as decrease in immobility time at 0.025 mg/kg, ip administered 30 mins prior to coadministration with WAY100635 measured after 15 mins by forced swim test relative to vehicle-treated control; assay type: functional, organism-based; set-up: dose 0.025 mg/kg
# In short: (§1)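 Forced swimming test in mice using 0.025 mg/kg ip test dose. It was combined with the 5-HT1A antagonist WAY 100635 (0.1 mg/kg, sc) or with the α2 antagonist yohimbine (1.250 mg/kg, ip). Each antagonist was also given alone. Immobility time is the read-out, given as means ± SEMs of 7–8 animals.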
# [4] = tested on: Mus musculus; test: Antidepressant activity in CD1 mouse assessed as decrease in immobility time at 0.025 mg/kg, ip administered 15 mins prior to coadministration with yohimbine measured after 15 mins by forced swim test relative to vehicle-treated control; assay type: functional, organism-based; set-up: dose 0.025 mg/kg; in short: as §1
# [5] = target: T2, Alpha-2C adrenergic receptor (Homo sapiens) (UniProt P18825); test: Agonist activity at human alpha2C adrenoceptor expressed in CHO cells assessed as extracellular acidification measured after 4 mins by cytosensor microphysiometric analysis relative to control; assay type: functional, cell-based
# T2 sequence (whole entry): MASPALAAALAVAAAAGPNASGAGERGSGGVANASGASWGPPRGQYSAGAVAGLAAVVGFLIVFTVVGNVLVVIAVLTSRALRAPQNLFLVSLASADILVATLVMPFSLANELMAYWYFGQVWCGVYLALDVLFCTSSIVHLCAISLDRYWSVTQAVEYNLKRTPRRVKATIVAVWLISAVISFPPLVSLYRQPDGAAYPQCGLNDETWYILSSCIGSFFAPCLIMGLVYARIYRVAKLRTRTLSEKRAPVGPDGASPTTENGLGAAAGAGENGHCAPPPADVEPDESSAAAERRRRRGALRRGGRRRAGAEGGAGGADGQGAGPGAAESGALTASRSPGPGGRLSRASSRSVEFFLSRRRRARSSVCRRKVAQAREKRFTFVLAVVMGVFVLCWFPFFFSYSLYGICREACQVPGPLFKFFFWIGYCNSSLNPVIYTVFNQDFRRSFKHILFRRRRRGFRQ
# In short: (§2)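 Binding and functional assays run on CHO cells expressing recombinant human α2-AR subtypes. Functional read-outs are agonist potency (pEC50) with intrinsic activity (ia), or antagonist pKb. Affinity is reported as pKi. Values are means ± SEMs of 3–6 separate experiments.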
# [6] = target: T3, 5-hydroxytryptamine receptor 1A (Homo sapiens) (UniProt P08908); settings: HeLa
# T3 sequence (whole entry): T1 sequence (P08908 whole entry)
# [7] = target: T4, Alpha-2A adrenergic receptor (Homo sapiens) (UniProt P08913); settings: CHO
# T4 sequence (whole entry): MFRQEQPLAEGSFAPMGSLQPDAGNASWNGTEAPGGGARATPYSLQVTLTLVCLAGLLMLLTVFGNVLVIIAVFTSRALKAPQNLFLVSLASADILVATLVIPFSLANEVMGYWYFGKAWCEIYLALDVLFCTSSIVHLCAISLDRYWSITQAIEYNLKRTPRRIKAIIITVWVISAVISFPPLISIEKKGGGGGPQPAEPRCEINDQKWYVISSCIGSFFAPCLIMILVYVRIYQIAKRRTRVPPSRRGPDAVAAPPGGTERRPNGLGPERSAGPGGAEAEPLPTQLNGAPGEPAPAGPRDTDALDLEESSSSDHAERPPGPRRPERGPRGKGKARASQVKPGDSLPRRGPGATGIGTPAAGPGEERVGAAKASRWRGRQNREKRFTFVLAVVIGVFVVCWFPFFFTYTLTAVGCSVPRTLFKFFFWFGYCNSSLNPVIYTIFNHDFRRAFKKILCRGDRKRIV
# [8] = target: T5, Alpha-2A adrenergic receptor (Homo sapiens, UniProt P08913); test: Displacement of [3H]RX821002 from human alpha2A adrenoceptor expressed in CHO cells after 30 mins by scintillation counting; assay type: cell-based; in short: as §2
# T5 sequence (P08913 whole entry): T4 sequence (whole entry)
# [9] = target: T6, Alpha-2B adrenergic receptor (Homo sapiens, UniProt P18089); test: Displacement of [3H]RX821002 from human alpha2B adrenoceptor expressed in CHO cells after 30 mins by scintillation counting; assay type: cell-based; in short: as §2
# T6 sequence (P18089 whole entry): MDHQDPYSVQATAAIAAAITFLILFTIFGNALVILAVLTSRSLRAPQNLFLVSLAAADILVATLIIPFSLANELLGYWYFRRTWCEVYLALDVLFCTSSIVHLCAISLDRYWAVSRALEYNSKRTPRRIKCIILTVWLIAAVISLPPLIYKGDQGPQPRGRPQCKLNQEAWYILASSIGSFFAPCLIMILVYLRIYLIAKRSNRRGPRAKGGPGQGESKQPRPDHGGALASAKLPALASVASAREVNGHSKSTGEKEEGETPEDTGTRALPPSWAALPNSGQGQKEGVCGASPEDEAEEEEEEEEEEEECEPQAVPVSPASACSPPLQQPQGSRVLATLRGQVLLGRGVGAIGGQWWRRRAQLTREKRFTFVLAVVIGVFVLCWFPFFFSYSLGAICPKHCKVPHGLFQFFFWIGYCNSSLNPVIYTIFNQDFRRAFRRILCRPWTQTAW
# [10] = target: T6, Alpha-2B adrenergic receptor; test: Agonist activity at human alpha2B adrenoceptor expressed in CHO cells assessed as extracellular acidification measured after 4 mins by cytosensor microphysiometric analysis
# [11] = tested on: Mus musculus; test: Effect on morphine-dependence in CD1 mouse assessed as decrease in naloxone-precipitated jumping at 0.025 mg/kg, ip administered chronically 15 mins prior to each morphine challenge relative to vehicle-treated control; assay type: functional, organism-based; set-up: dose 0.025 mg/kg
# In short: (§3)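 Acquisition of morphine dependence in mice, tested with repeated ip dosing (racemate 0.05 mg/kg, enantiomers 0.025 mg/kg). Withdrawal was precipitated by naloxone. Scored signs were jumping frequency and somatic signs (rearing, forepaw tremors, teeth chatter). Groups were compared with vehicle and with the morphine group.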
# [12] = tested on: Mus musculus; test: Effect on morphine-dependence in CD1 mouse assessed as decrease in naloxone-precipitated jumping at 0.025 mg/kg, ip administered acutely 15 mins prior to naloxone challenge relative to vehicle-treated control; assay type: functional, organism-based; set-up: dose 0.025 mg/kg
# In short: as §3, with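 “Expression” for “Acquisition”, “a single acute” for “repeated”, “dose” for “dosing”, “naloxone in control and morphine-treated mice.” for “naloxone.”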
# [13] = tested on: Mus musculus; test: Effect on morphine-dependence in CD1 mouse assessed as decrease in naloxone-precipitated rearing at 0.025 mg/kg, ip administered chronically 15 mins prior to each morphine challenge relative to vehicle-treated control; assay type: functional, organism-based; set-up: dose 0.025 mg/kg; in short: as §3
# [14] = tested on: Mus musculus; test: Effect on morphine-dependence in CD1 mouse assessed as decrease in naloxone-precipitated rearing at 0.025 mg/kg, ip administered acutely 15 mins prior to naloxone challenge relative to vehicle-treated control; assay type: functional, organism-based; set-up: dose 0.025 mg/kg
# In short: as §3, with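 “Expression” for “Acquisition”, “a single acute” for “repeated”, “dose” for “dosing”, “naloxone in control and morphine-treated mice.” for “naloxone.”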
# [15] = tested on: Mus musculus; test: Effect on morphine-dependence in CD1 mouse assessed as decrease in naloxone-precipitated forepaw tremors at 0.025 mg/kg, ip administered chronically 15 mins prior to each morphine challenge relative to vehicle-treated control; assay type: functional, organism-based; set-up: dose 0.025 mg/kg; in short: as §3
# [16] = tested on: Mus musculus; test: Effect on morphine-dependence in CD1 mouse assessed as decrease in naloxone-precipitated forepaw tremors at 0.025 mg/kg, ip administered acutely 15 mins prior to naloxone challenge relative to vehicle-treated control; assay type: functional, organism-based; set-up: dose 0.025 mg/kg
# In short: as §3, with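 “Expression” for “Acquisition”, “a single acute” for “repeated”, “dose” for “dosing”, “naloxone in control and morphine-treated mice.” for “naloxone.”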
# [17] = tested on: Mus musculus; test: Effect on morphine-dependence in CD1 mouse assessed as decrease in naloxone-precipitated teeth chatter at 0.025 mg/kg, ip administered chronically 15 mins prior to each morphine challenge relative to vehicle-treated control; assay type: functional, organism-based; set-up: dose 0.025 mg/kg; in short: as §3
# [18] = tested on: Mus musculus; test: Effect on morphine-dependence in CD1 mouse assessed as decrease in naloxone-precipitated teeth chatter at 0.025 mg/kg, ip administered acutely 15 mins prior to naloxone challenge relative to vehicle-treated control; assay type: functional, organism-based; set-up: dose 0.025 mg/kg
# In short: as §3, with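 “Expression” for “Acquisition”, “a single acute” for “repeated”, “dose” for “dosing”, “naloxone in control and morphine-treated mice.” for “naloxone.”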
# [19] = target: T7, Alpha-2C adrenergic receptor (Homo sapiens, UniProt P18825); test: Displacement of [3H]RX821002 from human alpha2C adrenoceptor expressed in CHO cells after 30 mins by scintillation counting; assay type: cell-based; in short: as §2
# T7 sequence (P18825 whole entry): T2 sequence (whole entry)
# [20] = target: T7, Alpha-2C adrenergic receptor; test: Agonist activity at human alpha2C adrenoceptor expressed in CHO cells assessed as extracellular acidification measured after 4 mins by cytosensor microphysiometric analysis; assay type: functional, cell-based; in short: as §2
smiles,measurement,setting,value
CNCCC(Oc1ccc(C(F)(F)F)cc1)c1ccccc1 (stereo not given),Activity,[1],Active
Clc1cccc(Cl)c1N=C1NCCN1 [CLONIDINE],Ki,[2],3240 nM
C=CCc1ccccc1O[C@@H](C)C1=NCCN1,Ki,[2],35.5 nM
same,Activity,[3],inactive
same,Activity,[4],inactive
same,Intrinsic activity,[5],0.9
same,pD2,[6],7.19
same,pKb,[7],7.8
C[C@@H](Oc1ccccc1CC1CC1)C1=NCCN1,Ki,[2],39.8 nM
same,Ki,[8],44.7 nM
same,Ki,[9],339 nM
same,EC50,[10],3980 nM
same,Activity,[11],Active
same,Activity,[12],Active
same,Activity,[13],Active
same,Activity,[14],Active
same,Activity,[15],Active
same,Activity,[16],Active
same,Activity,[17],Active
same,Activity,[18],Active
same,Activity,[3],inactive
same,Activity,[4],inactive
same,Ki,[19],234 nM
same,EC50,[20],316 nM
same,Intrinsic activity,[5],0.75
